Data set [1] is described as follows: Aqueous solubility of the compound at pH 7.4. The data set is classed as physicochemical.
For data set [2], the target named is T1, CYP1A2 (Homo sapiens, UniProt P05177).
T1 sequence (P05177 whole entry): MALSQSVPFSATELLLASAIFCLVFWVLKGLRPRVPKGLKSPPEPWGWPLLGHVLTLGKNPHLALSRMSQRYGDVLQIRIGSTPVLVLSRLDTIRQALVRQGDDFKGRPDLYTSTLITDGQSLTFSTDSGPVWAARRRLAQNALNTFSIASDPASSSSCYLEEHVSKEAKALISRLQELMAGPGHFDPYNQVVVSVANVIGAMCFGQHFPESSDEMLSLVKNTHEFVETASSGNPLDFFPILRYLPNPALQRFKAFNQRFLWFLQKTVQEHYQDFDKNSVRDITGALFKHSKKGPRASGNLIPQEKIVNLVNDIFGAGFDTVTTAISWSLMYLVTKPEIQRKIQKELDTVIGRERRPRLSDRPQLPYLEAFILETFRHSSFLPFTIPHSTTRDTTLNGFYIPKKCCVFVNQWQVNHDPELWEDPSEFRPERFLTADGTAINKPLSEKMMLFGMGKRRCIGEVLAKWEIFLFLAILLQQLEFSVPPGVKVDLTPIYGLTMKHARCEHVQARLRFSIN
The data set can be described thus: Inhibition of CYP1A2 at 1 uM. It counts as ADME.

Data set [3] concerns the target T1, CYP1A2. The data set can be described thus: Inhibition of CYP1A2 at 100 uM. It counts as ADME.
The next data set has as its target CYP3A4 (Homo sapiens, UniProt P08684). The data set can be described thus: Inhibition of CYP3A4 at 1 uM. It counts as ADME.
The target of data set [4] is T2, CYP2D6 (Homo sapiens, UniProt P10635). The data set can be described thus: Inhibition of CYP2D6 at 1 uM. The data set is classed as ADME.
Data set [5] addresses T2, CYP2D6. Briefly: Inhibition of CYP2D6 at 100 uM. It counts as ADME.
Data set [6] can be described thus: Volume of distribution at steady state in rat at 5 mg/kg, iv. It counts as ADME, organism-based. The arrangement: dose 5 mg/kg, route intravenous. The following applies: in vivo, read-out: Vdss. Put shortly:
(§1)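 Rats, not fasted, received a single intravenous or oral dose.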

Data set [7] can be described thus: Cmax in rat at 5 mg/kg, po. The data set is classed as ADME, organism-based. As to conditions: in vivo. Further details: dose 5 mg/kg, route oral.
Data set [8] is described as follows: Half life in rat at 5 mg/kg, po. It counts as ADME, organism-based. The arrangement: dose 5 mg/kg, route oral. As to conditions: in vivo.
The next data set has as its system Rattus norvegicus. The data set can be described thus: Oral bioavailability in rat at 5 mg/kg, po. The data set is classed as ADME, organism-based. The following applies: in vivo. Summed up:
as §1

A short description of data set [9]: Cmax in rat at 30 mg/kg, po. It counts as ADME, organism-based. Further details: dose 30 mg/kg, route oral. As to conditions: in vivo.
The subject of data set [10] is Mus musculus. The data set can be described thus: Immunosuppressive activity in delayed-type hypersensitivity po dosed […] ICR mouse assessed as inhibition of sheep RBC-induced foot-pad swelling administered 1 hr prior and 2 hr after SRBC challenge measured on day 5 by Plethysmometer. It counts as functional, organism-based.
The test system of data set [11] is Mus musculus. The data set can be described thus: Toxicity in ICR mouse assessed as CNS excitation at 1000 mg/kg, po administered as single dose. It counts as organism-based. As to conditions: in vivo. Further details: dose 1000 mg/kg, route oral.
Data set [12] relates to Mus musculus. Briefly: Toxicity in ICR mouse assessed as vacuolar degeneration in liver at 300 mg/kg, po QD for 14 days. It counts as organism-based. Further details: dose 300 mg/kg, route oral. The following applies: in vivo, 336 h.

Molecules are shown by their SMILES. The source made the active and inactive calls. The rule behind the calls is not given here.

T2 sequence (P10635 whole entry): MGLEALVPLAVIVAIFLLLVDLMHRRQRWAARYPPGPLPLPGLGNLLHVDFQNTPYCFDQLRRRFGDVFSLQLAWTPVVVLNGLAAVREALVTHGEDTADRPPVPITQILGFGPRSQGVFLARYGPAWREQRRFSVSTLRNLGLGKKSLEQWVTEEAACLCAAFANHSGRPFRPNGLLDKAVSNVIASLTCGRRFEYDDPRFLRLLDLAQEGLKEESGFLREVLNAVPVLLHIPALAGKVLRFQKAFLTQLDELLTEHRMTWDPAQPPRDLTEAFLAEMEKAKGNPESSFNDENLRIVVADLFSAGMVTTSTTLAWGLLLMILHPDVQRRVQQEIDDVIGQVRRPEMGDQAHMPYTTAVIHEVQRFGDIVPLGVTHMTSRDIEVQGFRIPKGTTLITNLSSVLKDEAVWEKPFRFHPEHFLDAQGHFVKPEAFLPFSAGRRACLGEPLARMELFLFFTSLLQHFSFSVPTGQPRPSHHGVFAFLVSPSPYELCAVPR
Sequence of CYP3A4 (P08684 whole entry): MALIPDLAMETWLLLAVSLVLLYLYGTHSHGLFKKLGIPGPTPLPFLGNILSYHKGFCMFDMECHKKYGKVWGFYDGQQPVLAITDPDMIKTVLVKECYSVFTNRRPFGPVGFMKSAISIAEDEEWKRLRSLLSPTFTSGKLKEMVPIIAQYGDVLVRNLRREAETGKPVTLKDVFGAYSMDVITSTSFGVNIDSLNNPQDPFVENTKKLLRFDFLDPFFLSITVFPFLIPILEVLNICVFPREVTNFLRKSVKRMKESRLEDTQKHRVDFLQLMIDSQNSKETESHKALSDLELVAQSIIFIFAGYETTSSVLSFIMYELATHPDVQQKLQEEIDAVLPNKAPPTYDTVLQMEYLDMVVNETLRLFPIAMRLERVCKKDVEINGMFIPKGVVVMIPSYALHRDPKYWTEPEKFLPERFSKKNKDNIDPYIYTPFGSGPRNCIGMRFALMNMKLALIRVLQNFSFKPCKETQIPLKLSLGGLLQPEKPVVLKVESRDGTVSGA

A word on the solubility: it is the concentration that dissolves in the medium under given conditions. Read a low solubility as little dissolved substance. As a reminder, the inhibition is the relative decrease from the control value, in per cent. A word on the Cmax: it is the highest concentration seen after dosing. One may read the half-life as how long it takes for the measured level to halve. A low value points to fast loss. Regarding `Cc1nn(C)c2nc(N(C)CCN(C)C)c(C(=O)NC(=O)Nc3cccc(OC(C)C)c3)cc12.Cl`, in data set [1], the solubility was found to be 7.8 µg/mL. Further, the inhibition at 1 µM against CYP1A2 [2] is -12%; against CYP3A4, 4%; against CYP2D6 [4], -5%. The inhibition at 100 µM against CYP1A2 [3] was -2%; at CYP2D6 [5], 73%. For the same compound, the Vd in data set [6] came to 9.9 L/kg. The Cmax in [7] worked out at 129 ng/mL; in data set [9], 383 ng/mL. Moreover, the half-life in data set [8] is above 24 h. Further, in the data set on Rattus norvegicus, the F is given as 60%. The outcome in the data set with Mus musculus [10] was Active. The Activity result in the data set on Mus musculus [11] and in the data set on Mus musculus [12] was “Toxic” each time.

Values taken from ChEMBL document CHEMBL1687928, “Discovery, optimization, and pharmacological characterization of novel heteroaroylphenylureas antagonists of C-C chemokine ligand 2 function” (J Med Chem, 2011).
